Statin myotox sup – suppressors of simvastatin-induced myotoxicity in C2C12 myotubes. rescue of ATP level, % at 7.49 µM. ATP luminescence, 48 h; scaled: DMSO 0, geranylgeraniol control 100. 0.78% of 330,000 active;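 active = mean ATP rescue above about 67%, or every replicate alone reaching that limit, limit read from the data, passing the limit was not always enough; inconclusive = no clear call, values can overlap the other calls; inactive = mean under the limit and some replicate under it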;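 also: myotubes were challenged with 10 µM simvastatin during compound exposure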
DENV2 CPE – inhibitors of DENV2 cytopathic effect; DENV2-infected cells, cytopathic effect rescue, plate reader; CPE inhibition, % at 9.99 µM; 1.7% of 350,000 active; AID 651640; in the data active = CPE inhibition above about 20%, passing the limit was not always enough; inconclusive = no clear call, values can overlap the other calls; tested in BHK-21 cells;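 also: 0% = median of neutral control wells and 100% = median of positive control wells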
E-selectin induc – E-selectin induction on HUVECs. P16581. 0.37% of 260,000 active. activation, % at 7.58 µM. HUVEC E-selectin immunofluorescence imaging; normalized: neutral wells 0, TNF-alpha wells 100;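 active = mean E-selectin-positive cell signal at least 10% of the positive control, reached in at least 60% of replicates, without over 20% cell loss; inconclusive = no rule given, readout overlaps actives, possibly toxicity-flagged; inactive = the rest, including those meeting only one limit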
Target sequence (P16581 whole entry, looked up): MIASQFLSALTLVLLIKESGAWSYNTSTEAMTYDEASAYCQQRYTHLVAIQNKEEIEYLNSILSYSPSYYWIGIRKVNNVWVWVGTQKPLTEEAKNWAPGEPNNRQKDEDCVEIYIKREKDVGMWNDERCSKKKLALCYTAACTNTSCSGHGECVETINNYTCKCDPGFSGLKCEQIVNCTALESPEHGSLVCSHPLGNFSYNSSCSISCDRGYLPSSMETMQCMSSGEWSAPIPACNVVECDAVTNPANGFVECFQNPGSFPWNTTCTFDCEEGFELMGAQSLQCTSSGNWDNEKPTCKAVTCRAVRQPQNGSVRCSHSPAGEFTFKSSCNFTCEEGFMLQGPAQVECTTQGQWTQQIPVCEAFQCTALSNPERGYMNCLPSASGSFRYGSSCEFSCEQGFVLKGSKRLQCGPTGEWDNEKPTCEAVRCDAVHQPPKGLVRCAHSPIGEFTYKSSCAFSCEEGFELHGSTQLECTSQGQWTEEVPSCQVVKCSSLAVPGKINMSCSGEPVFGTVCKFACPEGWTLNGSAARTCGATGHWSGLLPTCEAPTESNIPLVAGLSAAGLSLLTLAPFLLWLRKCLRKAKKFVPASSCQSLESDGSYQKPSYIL
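Read-out: % PE-positive cells | Test system: HUVEC | Doses: One compound dose added by pin transfer | Buffer or medium: EGM-2 over gelatin coat | Signal: Immunofluorescence imaging | Benchmarks: TNF-alpha, DMSO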
* = called active by the depositor; ? = inconclusive; . = no result given; ! = not active in a repeat. Compounds with a hit are over-represented: about 2.2% of the library has one in this group of screens.

SMILES	Statin myotox sup	DENV2 CPE	E-selectin induc
COCCn1c(C(=O)N2CCCC2)cc2c1C[C@H]1CN(C(=O)c3ccccc3)[C@@](Cc3ccc(F)cc3)(C(=O)OC)[C@@H]21	.	63.9*	0.4
C[C@H](CO)N1C[C@H](C)[C@H](CN(C)S(=O)(=O)c2ccc(Cl)cc2)Oc2c(NS(=O)(=O)c3ccc(F)cc3)cccc2C1=O	.	19.1	-0.2
CC(C)(C)n1nnnc1C(c1cc2ccccc2o1)N1CCOCC1 (centres undefined)	.	107.2*	-0.1
O=C(NCCN1CCCCC1)[C@@H]1[C@@H](CO)[C@@H]2Cn3c(cccc3=O)[C@H]1N2C(=O)C1CC1	7.2	15.8	0.0
COc1ccc(CNC(=O)Nc2ccc3c(c2)c(=O)n(C)n3Cc2cc(C)cc(C)c2)cc1	5.4	32.2*	0.1
O=C(c1cccnc1)N1CCCCN2[C@H](C1)[C@H](c1ccc(C#Cc3cccnc3)cc1)[C@@H]2CO	.	9.9	-0.1
O=C(OCC(=O)c1c[nH]c2ccccc12)c1cccc([N+](=O)[O-])c1	25.5	80.1*	1.5
C[C@@H]1CCCCO[C@H](CN(C)C(=O)Cc2ccccc2)[C@H](C)CN([C@H](C)CO)C(=O)c2cc(NS(=O)(=O)c3ccc(Cl)cc3)ccc2O1	.	0.5	1.5
Cc1ccc(S(=O)(=O)N[C@@H]2CC[C@@H](CCNC(=O)CN3CCOCC3)O[C@H]2CO)cc1	3.6	25.9*	0.5
CNC(=O)c1cc2c(ccc3ccccc32)o1	.	4.0	78.3*
Clc1ccc(SCc2cc(N3CCOCC3)nc(-c3ccccn3)n2)cc1	.	-1.4	.
CS(=O)(=O)Nc1ccc2c(c1)[C@H]1C[C@@H](CC(=O)NCC3CC3)O[C@@H](CO)[C@H]1O2	2.2	0.4	0.3
CC(C)(C)NC(=O)C(C1CC1)n1c(-c2ccccc2)nc2ccccc21 (centres undefined)	.	-3.0	0.1
CSCCC(c1nnnn1-c1c(C)cccc1C)N1CCN(C/C=C/c2ccccc2)CC1 (centres undefined)	-11.2	3.7	.
CO[C@H]1CN(C)C(=O)c2cc(NC(=O)C3CCOCC3)ccc2OC[C@H](C)N(C(C)=O)C[C@@H]1C	-6.6	-4.8	-0.1
O=C(COc1ccc(Cl)cc1)Nc1nnc(S(=O)(=O)N2CCCCCC2)s1	76.8*	-8.7	115.2*
CN(C)C(=O)c1cccc(-c2ccc([C@@H]3[C@@H](CO)N4C(=O)CN(C(=O)C5CCCCC5)C[C@H]34)cc2)c1	.	39.3*	0.1
C[C@@H]1CCCCO[C@@H](CN(C)C(=O)CCC(F)(F)F)[C@H](C)CN([C@H](C)CO)C(=O)c2cc(NC(=O)c3ccncc3)ccc2O1	.	20.8*	-0.1
Cc1ccc(-c2cc(C(F)F)n3ncc(C(=O)Nc4c(C)nn(Cc5c(Cl)cccc5Cl)c4C)c3n2)cc1	-36.1	.	.
C[C@H]1CCCCO[C@@H](CN(C)C(=O)Nc2ccc(C(F)(F)F)cc2)[C@@H](C)CN([C@@H](C)CO)C(=O)c2cc(NS(=O)(=O)c3ccccc3)ccc2O1	.	11.6	0.1
CO[C@H]1CC[C@H]2CCOc3c(C#N)cccc3C(=O)N(C)C[C@H](C)C(=O)N(C)C[C@@H]1O2	13.9	-0.6	0.0
O=C(C[C@@H]1CC[C@@H]2[C@H](COC[C@@H](O)CN2C(=O)Nc2ccc(F)cc2)O1)NC1Cc2ccccc2C1	-0.7	-15.3	0.1
C[C@@H]1CCCCO[C@@H](CN(C)C(=O)Nc2ccc3c(c2)OCO3)[C@H](C)CN([C@@H](C)CO)C(=O)c2cc(NC(=O)Nc3ccc(F)cc3)ccc2O1	.	-2.2	0.0
CN1[C@@H]2c3ccc(C4=CCCC4)c(=O)n3C[C@@H]2[C@@H](CO)[C@@H]1C(=O)NCc1ccccc1F	12.3	50.2*	0.5
CCc1csc(N2[C@H](C#N)[C@H](c3ccc(C4=CCCC4)cc3)[C@H]2CO)n1	11.9	?	0.1
SMILES	Statin myotox sup	DENV2 CPE	E-selectin induc
COc1cccc(CNC(=O)CCC2CCCN(C(=O)C3=CC(=O)CC(C)(C)O3)C2)c1 (centres undefined)	79.2*	-3.8	.
O=C(N[C@@H]1CC[C@@H](CCn2cc(C3CCCC3)nn2)O[C@@H]1CO)c1cccnc1	.	-0.4	-0.1
Fc1cccc(-c2ccc(C3[C@@H]4CN(Cc5cncnc5)C[C@H]3N4)cc2)c1 (some centres undefined)	.	28.1*!	0.0
CO[C@H]1CN(C)C(=O)c2ccc(NC(C)=O)cc2OC[C@H](C)N(Cc2ccccc2C(=O)O)C[C@H]1C	2.7	-3.7	0.0
Cc1ccc(-n2ncc3c2CCCC3NC(=O)CCc2c(C)noc2C)cc1C (centres undefined)	6.1	63.8*	.
O=C(c1ccccc1Cc1ccccc1)N1CCN(S(=O)(=O)c2ccccc2F)CC1	5.5	9.6	0.6
Cc1cccc(S(=O)(=O)N2CCCCN3[C@@H](CO)[C@@H](c4ccc(C#C[C@H](C)O)cc4)[C@@H]3C2)c1	-15.7	14.4	-0.6
C[C@@H]1CN([C@@H](C)CO)C(=O)c2cc(N(C)C)ccc2O[C@H]1CN(C)Cc1ccc2c(c1)OCO2	-21.8	-7.7	-1.7
CN1[C@H](C(=O)N2CCCCC2)[C@@H](CO)[C@@H]2Cn3c(ccc(/C=C/c4ccccc4)c3=O)[C@@H]21	38.4	6.6	-0.1
